In ChEMBL document CHEMBL5108089, “Structure-based discovery of potent inhibitors of Axl: design, synthesis, and biological evaluation” (RSC Med Chem, 2022):
Activity calls are given as the source filed them. No cut-off for these calls is given here.

What was measured:
[1] = molecular target: Receptor-type tyrosine-protein kinase FLT3 (Homo sapiens) (UniProt P36888); assay: Inhibition of Flt3 (unknown origin) at 1 uM
[2] = Half-life in Sprague-Dawley rat at 1 mg/kg, iv measured upto 24 hrs by LC-MS/MS analysis; assay type: ADME, organism-based; settings: in vivo
[3] = molecular target: Tyrosine-protein kinase TXK (Homo sapiens) (UniProt P42681); assay: Inhibition of Txk (unknown origin) at 1 uM relative to control
Tyrosine-protein kinase TXK (Homo sapiens), sequence (P42681 whole entry): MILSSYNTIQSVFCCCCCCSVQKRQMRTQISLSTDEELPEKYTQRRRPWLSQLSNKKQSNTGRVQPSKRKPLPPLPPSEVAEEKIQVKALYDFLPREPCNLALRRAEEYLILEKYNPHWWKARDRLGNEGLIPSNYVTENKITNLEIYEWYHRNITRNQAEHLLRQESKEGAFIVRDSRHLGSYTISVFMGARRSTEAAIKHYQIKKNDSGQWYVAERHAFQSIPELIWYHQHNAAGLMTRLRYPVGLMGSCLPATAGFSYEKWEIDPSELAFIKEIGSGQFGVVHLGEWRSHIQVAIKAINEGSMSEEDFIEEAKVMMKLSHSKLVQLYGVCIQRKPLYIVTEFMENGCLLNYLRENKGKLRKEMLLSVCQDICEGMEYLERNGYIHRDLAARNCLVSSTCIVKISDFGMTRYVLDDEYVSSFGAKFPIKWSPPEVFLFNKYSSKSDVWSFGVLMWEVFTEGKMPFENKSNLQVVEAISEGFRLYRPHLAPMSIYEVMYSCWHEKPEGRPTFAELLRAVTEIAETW

BXPC-3 = assay: Antiproliferative activity against human BXPC-3 cells assessed as inhibition of cell growth incubated for 72 hrs by CCK-8 assay; assay type: functional
MOLM-13 = assay: Antiproliferative activity against human MOLM-13 cells assessed as inhibition of cell growth incubated for 72 hrs by CCK-8 assay; assay type: functional
[4] = Antiproliferative activity against human NCI-H1954 cells assessed as inhibition of cell growth incubated for 72 hrs by CCK-8 assay; assay type: functional
[5] = molecular target: Vascular endothelial growth factor receptor 2 (Homo sapiens) (UniProt P35968); assay: Inhibition of KDR (unknown origin) at 1 uM relative to control
KU812 cell line = assay: Antiproliferative activity against human KU812 cells assessed as inhibition of cell growth incubated for 72 hrs by CCK-8 assay; assay type: functional
Method in brief: (§1)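 Plated at 10000 cells/well. Dose series topped at 10 uM for test compound and at 1 uM for the staurosporine reference. Read-outs were CC50 and maximum % inhibition.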

HepG2 = assay: Antiproliferative activity against human HepG2 cells assessed as inhibition of cell growth incubated for 72 hrs by CCK-8 assay; assay type: functional
[6] = Metabolic stability in rat liver microsomes assessed as intrinsic clearance preincubated for 10 mins followed by NADPH addition and measured upto 60 mins by LC-MS/MS analysis; assay type: ADME, Microsome; settings: time < 70 min, read-out: CLH
SNU-16 = assay: Antiproliferative activity against human SNU-16 cells assessed as inhibition of cell growth incubated for 72 hrs by CCK-8 assay; assay type: functional
Method in brief: (§2)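 8000 cells/well. Test compound was serially diluted from a 10 uM top concentration and staurosporine from 1 uM. CC50 and maximum % inhibition are reported.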

EVSA-T = assay: Antiproliferative activity against human EVSA-T cells assessed as inhibition of cell growth incubated for 72 hrs by CCK-8 assay; assay type: functional
[7] = molecular target: Proto-oncogene tyrosine-protein kinase receptor Ret (Homo sapiens) (UniProt P07949); assay: Inhibition of Ret (unknown origin) at 1 uM relative to control
Proto-oncogene tyrosine-protein kinase receptor Ret (Homo sapiens), sequence (P07949 whole entry): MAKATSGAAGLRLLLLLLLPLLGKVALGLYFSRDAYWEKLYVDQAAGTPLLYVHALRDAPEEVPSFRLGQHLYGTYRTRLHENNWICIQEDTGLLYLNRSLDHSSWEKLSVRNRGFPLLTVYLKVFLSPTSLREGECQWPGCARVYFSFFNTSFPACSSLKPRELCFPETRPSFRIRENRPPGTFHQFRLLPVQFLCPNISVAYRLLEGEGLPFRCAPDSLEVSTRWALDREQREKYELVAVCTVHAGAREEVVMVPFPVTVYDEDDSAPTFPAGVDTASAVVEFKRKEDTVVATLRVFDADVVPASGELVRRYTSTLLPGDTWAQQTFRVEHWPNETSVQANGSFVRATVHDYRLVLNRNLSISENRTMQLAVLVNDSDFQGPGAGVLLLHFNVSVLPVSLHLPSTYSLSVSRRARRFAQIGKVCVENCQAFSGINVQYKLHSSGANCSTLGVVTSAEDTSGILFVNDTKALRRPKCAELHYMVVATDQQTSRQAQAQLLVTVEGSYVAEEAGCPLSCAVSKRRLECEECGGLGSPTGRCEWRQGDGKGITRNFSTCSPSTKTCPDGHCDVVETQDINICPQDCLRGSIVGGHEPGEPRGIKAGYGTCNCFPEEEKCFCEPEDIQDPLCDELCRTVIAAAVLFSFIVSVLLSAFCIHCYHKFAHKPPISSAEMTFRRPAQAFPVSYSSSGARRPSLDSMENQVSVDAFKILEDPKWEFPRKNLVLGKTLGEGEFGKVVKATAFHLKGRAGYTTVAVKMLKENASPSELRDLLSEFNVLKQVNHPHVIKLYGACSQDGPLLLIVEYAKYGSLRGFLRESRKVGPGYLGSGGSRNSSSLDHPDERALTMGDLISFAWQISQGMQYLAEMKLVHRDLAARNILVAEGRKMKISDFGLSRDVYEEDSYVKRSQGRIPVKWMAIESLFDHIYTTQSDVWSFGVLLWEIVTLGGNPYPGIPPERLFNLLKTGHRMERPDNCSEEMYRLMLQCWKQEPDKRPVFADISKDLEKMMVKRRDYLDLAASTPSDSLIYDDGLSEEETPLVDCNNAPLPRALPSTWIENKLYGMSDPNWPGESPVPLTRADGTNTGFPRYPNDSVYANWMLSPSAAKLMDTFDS

[8] = Oral bioavailability in Sprague-Dawley rat at 5 mg/kg measured upto 24 hrs by LC-MS/MS analysis; assay type: ADME, organism-based; settings: in vivo
U-87 MG = assay: Antiproliferative activity against human U87 cells assessed as inhibition of cell growth incubated for 72 hrs by CCK-8 assay; assay type: functional, U-87MG ATCC
SNU-5 = assay: Antiproliferative activity against human SNU-5 cells assessed as inhibition of cell growth incubated for 72 hrs by CCK-8 assay; assay type: functional; method in brief: as §1
Calu-3 = assay: Antiproliferative activity against human Calu-3 cells assessed as inhibition of cell growth incubated for 72 hrs by CCK-8 assay; assay type: functional; method in brief: as §1
[9] = Intrinsic clearance in rat; assay type: ADME
[10] = AUC (0 to last) in Sprague-Dawley rat at 1 mg/kg, iv measured upto 24 hrs by LC-MS/MS analysis; assay type: ADME, organism-based; design: dose 1 mg/kg, time < 24 hrs, route iv; settings: in vivo
[11] = molecular target: Hepatocyte growth factor receptor (Homo sapiens) (UniProt P08581); assay: Inhibition of Met (unknown origin) at 1 uM relative to control
Hepatocyte growth factor receptor (Homo sapiens), sequence (P08581 whole entry): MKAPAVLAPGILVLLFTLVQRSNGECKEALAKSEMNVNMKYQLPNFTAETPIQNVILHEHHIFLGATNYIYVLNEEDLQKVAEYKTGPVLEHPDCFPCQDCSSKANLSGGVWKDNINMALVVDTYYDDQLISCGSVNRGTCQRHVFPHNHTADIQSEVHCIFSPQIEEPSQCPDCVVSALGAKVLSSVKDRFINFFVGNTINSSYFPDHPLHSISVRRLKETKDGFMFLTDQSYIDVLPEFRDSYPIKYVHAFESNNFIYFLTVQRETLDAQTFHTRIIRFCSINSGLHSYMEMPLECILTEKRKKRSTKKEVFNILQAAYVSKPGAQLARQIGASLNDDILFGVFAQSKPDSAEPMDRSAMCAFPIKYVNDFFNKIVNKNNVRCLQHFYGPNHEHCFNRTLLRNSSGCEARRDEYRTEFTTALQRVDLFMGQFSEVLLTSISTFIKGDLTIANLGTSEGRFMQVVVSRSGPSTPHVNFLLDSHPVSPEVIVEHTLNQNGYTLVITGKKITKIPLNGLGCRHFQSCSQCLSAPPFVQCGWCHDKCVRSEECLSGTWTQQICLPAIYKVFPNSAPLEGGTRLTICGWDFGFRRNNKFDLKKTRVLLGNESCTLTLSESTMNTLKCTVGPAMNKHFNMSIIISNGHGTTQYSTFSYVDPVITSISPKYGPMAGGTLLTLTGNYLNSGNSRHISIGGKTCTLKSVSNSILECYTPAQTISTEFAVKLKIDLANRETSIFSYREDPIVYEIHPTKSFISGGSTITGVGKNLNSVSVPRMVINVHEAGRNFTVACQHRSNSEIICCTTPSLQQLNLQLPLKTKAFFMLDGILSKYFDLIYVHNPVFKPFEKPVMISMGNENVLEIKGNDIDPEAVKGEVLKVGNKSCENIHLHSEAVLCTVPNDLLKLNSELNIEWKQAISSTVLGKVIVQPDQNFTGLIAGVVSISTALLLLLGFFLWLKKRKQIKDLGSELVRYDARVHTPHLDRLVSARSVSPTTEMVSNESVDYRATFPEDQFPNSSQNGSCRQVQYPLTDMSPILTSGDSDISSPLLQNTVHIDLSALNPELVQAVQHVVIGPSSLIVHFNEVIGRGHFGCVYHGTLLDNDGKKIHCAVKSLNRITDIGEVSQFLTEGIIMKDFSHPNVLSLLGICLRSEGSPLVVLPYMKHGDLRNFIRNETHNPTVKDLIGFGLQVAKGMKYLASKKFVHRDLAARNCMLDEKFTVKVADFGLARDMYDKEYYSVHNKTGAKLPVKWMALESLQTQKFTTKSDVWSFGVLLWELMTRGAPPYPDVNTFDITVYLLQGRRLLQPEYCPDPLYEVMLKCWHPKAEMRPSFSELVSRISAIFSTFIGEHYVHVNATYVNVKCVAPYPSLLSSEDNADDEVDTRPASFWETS

HEL 92.1.7 = assay: Antiproliferative activity against human HEL 92.1.7 cells assessed as inhibition of cell growth incubated for 72 hrs by CCK-8 assay; assay type: functional; method in brief: as §2
[12] = Intrinsic clearance in human; assay type: ADME
MSTO-211H = assay: Antiproliferative activity against human MSTO-211H cells assessed as inhibition of cell growth incubated for 72 hrs by CCK-8 assay; assay type: functional
RS4-11 = assay: Antiproliferative activity against human RS4-11 cells assessed as inhibition of cell growth incubated for 72 hrs by CCK-8 assay; assay type: functional; method in brief: as §2
MV4-11 = assay: Antiproliferative activity against human MV4-11 cells assessed as inhibition of cell growth incubated for 72 hrs by CCK-8 assay; assay type: functional; method in brief: as §2
[13] = Cmax in Sprague-Dawley rat at 1 mg/kg, iv measured upto 24 hrs by LC-MS/MS analysis; assay type: ADME, organism-based; design: time < 24 hrs, dose 1 mg/kg, route iv; settings: in vivo
CAL-27 = assay: Antiproliferative activity against human CAL-27 cells assessed as inhibition of cell growth incubated for 72 hrs by CCK-8 assay; assay type: functional
COLO 205 = assay: Antiproliferative activity against human COLO 205 cells assessed as inhibition of cell growth incubated for 72 hrs by CCK-8 assay; assay type: functional
SW-620 = assay: Antiproliferative activity against human SW620 cells assessed as inhibition of cell growth incubated for 72 hrs by CCK-8 assay; assay type: functional
[14] = Cmax in Sprague-Dawley rat at 5 mg/kg, po measured upto 24 hrs by LC-MS/MS analysis; assay type: ADME, organism-based; design: dose 5 mg/kg, time < 24 hrs, route po; settings: in vivo
CAKI-1 = assay: Antiproliferative activity against human CAKI-1 cells assessed as inhibition of cell growth incubated for 72 hrs by CCK-8 assay; assay type: functional
SUD4 = assay: Antiproliferative activity against human SU-DHL-4 cells assessed as inhibition of cell growth incubated for 72 hrs by CCK-8 assay; assay type: functional; method in brief: as §2
[15] = molecular target: Aurora kinase A (Homo sapiens) (UniProt O14965); assay: Inhibition of Aurora A (unknown origin) at 1 uM
[16] = Metabolic stability in human liver microsomes assessed as intrinsic clearance preincubated for 10 mins followed by NADPH addition and measured upto 60 mins by LC-MS/MS analysis; assay type: ADME, Microsome; settings: time < 70 min, read-out: CLH
FaDu = assay: Antiproliferative activity against human FaDu cells assessed as inhibition of cell growth incubated for 72 hrs by CCK-8 assay; assay type: functional
[17] = Metabolic stability in human liver microsomes assessed as half-life preincubated for 10 mins followed by NADPH addition and measured upto 60 mins by LC-MS/MS analysis; assay type: ADME, Microsome; settings: time < 70 min
MCF7 = assay: Antiproliferative activity against human MCF7 cells assessed as inhibition of cell growth incubated for 72 hrs by CCK-8 assay; assay type: functional
HeLa = assay: Antiproliferative activity against human HeLa cells assessed as inhibition of cell growth incubated for 72 hrs by CCK-8 assay; assay type: functional
T-24 = assay: Antiproliferative activity against human T24 cells assessed as inhibition of cell growth incubated for 72 hrs by CCK-8 assay; assay type: functional
MGC-803 = assay: Antiproliferative activity against human MGC-803 cells assessed as inhibition of cell growth incubated for 72 hrs by CCK-8 assay; assay type: functional
Raji = assay: Antiproliferative activity against human Raji cells assessed as inhibition of cell growth incubated for 72 hrs by CCK-8 assay; assay type: functional; method in brief: as §2
HT-29 = assay: Antiproliferative activity against human HT-29 cells assessed as inhibition of cell growth incubated for 72 hrs by CCK-8 assay; assay type: functional
[18] = molecular target: Tyrosine-protein kinase receptor UFO (Homo sapiens) (UniProt P30530); assay: Inhibition of Axl (unknown origin) a 1 uM relative to control
Tyrosine-protein kinase receptor UFO (Homo sapiens), sequence (P30530 whole entry): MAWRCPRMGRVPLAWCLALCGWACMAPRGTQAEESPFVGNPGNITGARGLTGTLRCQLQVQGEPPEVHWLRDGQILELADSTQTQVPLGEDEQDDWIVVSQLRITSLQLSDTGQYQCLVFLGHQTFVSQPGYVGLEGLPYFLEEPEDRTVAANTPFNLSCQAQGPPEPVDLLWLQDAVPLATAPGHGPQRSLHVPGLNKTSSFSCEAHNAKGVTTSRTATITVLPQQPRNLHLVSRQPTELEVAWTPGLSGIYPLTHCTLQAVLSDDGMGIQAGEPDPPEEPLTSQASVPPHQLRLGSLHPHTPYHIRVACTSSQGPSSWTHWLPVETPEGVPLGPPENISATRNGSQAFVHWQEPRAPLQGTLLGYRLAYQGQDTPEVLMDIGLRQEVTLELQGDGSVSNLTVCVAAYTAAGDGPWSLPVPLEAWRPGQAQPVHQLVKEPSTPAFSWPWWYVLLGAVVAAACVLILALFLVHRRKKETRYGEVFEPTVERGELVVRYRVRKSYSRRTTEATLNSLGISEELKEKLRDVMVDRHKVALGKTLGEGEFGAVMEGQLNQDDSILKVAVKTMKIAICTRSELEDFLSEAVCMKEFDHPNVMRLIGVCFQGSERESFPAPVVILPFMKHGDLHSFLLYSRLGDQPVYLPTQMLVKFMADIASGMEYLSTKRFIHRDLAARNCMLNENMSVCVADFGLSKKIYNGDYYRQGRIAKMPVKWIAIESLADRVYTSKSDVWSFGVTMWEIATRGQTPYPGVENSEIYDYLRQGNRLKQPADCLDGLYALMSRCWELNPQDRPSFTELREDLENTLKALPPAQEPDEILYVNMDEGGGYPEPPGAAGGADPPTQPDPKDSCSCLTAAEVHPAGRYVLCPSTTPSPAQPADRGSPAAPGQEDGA
Method in brief: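 Ran 40 min at room temperature, stopped with 0.5% phosphoric acid, then filter-bound, washed and scintillation-counted. Inhibition was calculated as 100 − activity (%), given as mean ±SD.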

Receptor-type tyrosine-protein kinase FLT3 (Homo sapiens), sequence (P36888 whole entry): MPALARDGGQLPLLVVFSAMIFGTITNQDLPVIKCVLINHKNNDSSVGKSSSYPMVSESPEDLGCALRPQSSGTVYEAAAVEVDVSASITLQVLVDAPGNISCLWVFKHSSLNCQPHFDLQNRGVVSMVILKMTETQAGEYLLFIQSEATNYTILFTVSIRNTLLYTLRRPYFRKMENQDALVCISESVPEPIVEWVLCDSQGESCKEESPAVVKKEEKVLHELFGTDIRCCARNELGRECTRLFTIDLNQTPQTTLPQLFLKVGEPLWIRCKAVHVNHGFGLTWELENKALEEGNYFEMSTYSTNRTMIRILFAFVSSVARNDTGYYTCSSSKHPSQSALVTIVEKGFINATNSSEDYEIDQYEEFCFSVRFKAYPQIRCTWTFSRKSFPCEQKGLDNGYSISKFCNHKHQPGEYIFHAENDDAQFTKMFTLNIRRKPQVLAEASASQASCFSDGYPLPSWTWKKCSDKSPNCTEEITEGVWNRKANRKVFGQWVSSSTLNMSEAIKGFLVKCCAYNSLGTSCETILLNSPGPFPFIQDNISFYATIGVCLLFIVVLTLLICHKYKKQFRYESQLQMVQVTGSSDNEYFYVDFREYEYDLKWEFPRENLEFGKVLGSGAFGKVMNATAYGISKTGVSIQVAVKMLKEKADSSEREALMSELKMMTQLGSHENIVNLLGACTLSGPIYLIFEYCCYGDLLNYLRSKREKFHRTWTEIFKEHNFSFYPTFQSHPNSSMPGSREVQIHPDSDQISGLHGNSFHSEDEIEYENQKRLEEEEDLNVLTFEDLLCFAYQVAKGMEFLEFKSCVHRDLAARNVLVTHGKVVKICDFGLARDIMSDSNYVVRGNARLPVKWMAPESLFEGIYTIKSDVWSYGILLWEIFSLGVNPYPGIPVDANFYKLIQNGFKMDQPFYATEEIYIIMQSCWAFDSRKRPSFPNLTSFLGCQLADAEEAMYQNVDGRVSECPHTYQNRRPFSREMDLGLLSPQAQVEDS

Structure (SMILES): CC(C)n1cnc(-c2ccccc2Nc2nc(Nc3ccc(N(C)C4CCN(C)CC4)cc3)ncc2Cl)n1
- inhibition [1]: Active
- half-life [2]: 6.6 h
- inhibition [3]: 70%
- CC50 (BXPC-3): 382 nM
- CC50 (MOLM-13): 206 nM
- CC50 [4]: 1210 nM
- inhibition [5]: 70%
- CC50 (KU812 cell line): 233 nM
- CC50 (HepG2): 352 nM
- CLint scaled [6]: 87.7 mL/min/kg
- CC50 (SNU-16): 149 nM
- CC50 (EVSA-T): 1150 nM
- inhibition [7]: 70%
- bioavailability [8]: 56.1%
- CC50 (U-87 MG): 3010 nM
- CC50 (SNU-5): 356 nM
- CC50 (Calu-3): 107 nM
- CLint scaled [9]: 33.9 mL/min/kg
- AUClast [10]: 422 ng·h/mL
- inhibition [11]: 70%
- CC50 (HEL 92.1.7): 457 nM
- CLint scaled [12]: 12 mL/min/kg
- CC50 (MSTO-211H): 451 nM
- CC50 (RS4-11): 138 nM
- CC50 (MV4-11): 66 nM
- Cmax [13]: 56.3 ng/mL
- CC50 (CAL-27): 107 nM
- CC50 (COLO 205): 350 nM
- CC50 (SW-620): 349 nM
- Cmax [14]: 83.9 ng/mL
- CC50 (CAKI-1): 493 nM
- CC50 (SUD4): 35.9 nM
- inhibition [15]: Active
- CLint scaled [16]: 28.7 mL/min/kg
- CC50 (FaDu): 79.8 nM
- half-life [17]: 1.01 h
- CC50 (MCF7): 5190 nM
- CC50 (HeLa): 199 nM
- CC50 (T-24): 933 nM
- CC50 (MGC-803): 103 nM
- CC50 (Raji): 4560 nM
- CC50 (HT-29): 504 nM
- inhibition [18]: 90%
